“Also recorded” adds a separate entry of the source.
Tests used:
[1] = Pore-opening assay: plain liposomes; assay type: biochemical; conditions: 4-MUP loaded, data not shown
Summary of the method: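 Liposomes sonicated on ice with 1 mM 4-MUP and 10 mM KCl, then freed of unencapsulated probe on Sephadex G-25. Diluted in 10 mM Hepes, 125 mM saccharose pH 7.4 and exposed to inducers for 1 h at RT; inhibitors were added 30 min earlier. Alkaline phosphatase with 0.5 mM MgCl2 was added for 15 min at 37°C and stopped with EDTA buffer at pH 10. 4-MU fluorescence (360/450 nm) was expressed as % of the atractyloside response after subtracting untreated liposomes.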

ANT [2] = biological target: T1, ANT (Rattus norvegicus, UniProt Q05962); assay: Planar lipid bilayers, single channel level, Vpr52-96 plus ANT; assay type: biochemical; conditions: Vpr52-96 plus ANT 0.4:1 nM, +115 mV; tip-dip technique
T1 sequence (Q05962 1-298): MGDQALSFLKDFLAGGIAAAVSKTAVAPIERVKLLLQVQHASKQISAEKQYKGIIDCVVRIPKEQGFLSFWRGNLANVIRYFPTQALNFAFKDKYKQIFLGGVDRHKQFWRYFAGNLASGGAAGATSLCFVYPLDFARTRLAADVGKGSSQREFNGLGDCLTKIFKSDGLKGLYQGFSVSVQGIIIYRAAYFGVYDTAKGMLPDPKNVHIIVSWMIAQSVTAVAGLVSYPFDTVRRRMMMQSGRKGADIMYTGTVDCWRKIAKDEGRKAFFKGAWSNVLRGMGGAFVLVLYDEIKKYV
Summary of the method: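 Rat heart mitochondrial ANT, purified via subtilisin treatment, Triton X-100 solubilization, hydroxyapatite and SP column (0–1 M NaCl). Proteins held 30 min RT with 1 mM CaCl2, 40 μM atractyloside or control electrolyte, mixed with dried lipid (60 μg protein/mg lipid), detergent removed by beads. Tip-dip bilayers, symmetric 100 mM KCl, 2 mM MgCl2, 10 mM Hepes pH 7.4.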

ANT proteoliposomes [3] = assay: Binding of FITC-labeled Vpr52-96 to ANT proteoliposomes; design: species or system rat; conditions: FITC-labeled Vpr52-96, 30 min; Fig. 2 A; n = 3
Summary of the method: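 ANT was purified from rat heart mitochondria (Triton X-100 extraction, hydroxyapatite, then cation-exchange with a 0–1 M NaCl gradient) and reconstituted at 0.1 mg/ml into phosphatidylcholine/cardiolipin liposomes, then dialysed overnight at 4°C. Proteoliposomes were exposed 30 min to FITC-peptide in 125 mM sucrose/10 mM Hepes pH 7.4, ultracentrifuged (290,000 g, 45 min, 10°C) and read by flow cytometry. Inhibitors were preincubated and washed out; mean ± SD, n = 3.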

[4] = system: purified mitochondria, inner membrane; assay: Respirometry: NADH-dependent oxygen consumption; assay type: biochemical, mouse
Summary of the method: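 Oxygen uptake was recorded by Clark electrode at 37°C (mannitol/KCl/MgCl2/BSA/KH2PO4 medium, pH 7.4) after 2 mM NADH and 1 μM peptide, with rotenone added to test sensitivity; rates are in nmol O2/min/mg protein. For inhibitor tests, mitochondria were pretreated 10 min with 0.8 μM Bcl-2 or 10 μM BA before succinate plus CCCP or NADH. In the kinetics, 15 μM cytochrome c oxidation was followed in parallel, with 100% set by 2.5 mM laurylmaltoside.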

[5] = system: purified mitochondria, outer membrane; assay: Cytochrome c oxidation; assay type: biochemical, mouse; conditions: 15 μM cytochrome c; 100% by 2.5 mM laurylmaltoside; Fig. 5 B
Summary of the method: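 Mouse liver mitochondria exposed to test peptide, followed over time. Outer-membrane permeability read as spectrophotometric/spectrofluorometric oxidation of added reduced cytochrome c (15 μM) by cytochrome c oxidase. Maximal (100%) oxidation set by 2.5 mM laurylmaltoside; signal expressed as a percentage of this. Inner-membrane NADH oxidation (2 mM, oxygen consumption) tracked in parallel.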

ANT proteoliposomes [6] = assay: Pore-opening assay: 4-MUP release from ANT proteoliposomes; assay type: biochemical, rat; conditions: peptides 1 μM, 60 min, Atr 200 μM = 100%, Fig. 2 C
Summary of the method: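 ANT purified from rat heart mitochondria, reconstituted into PC/cardiolipin liposomes, sonicated on ice with 1 mM 4-MUP/10 mM KCl, gel-filtered. Diluted in 10 mM Hepes, 125 mM saccharose pH 7.4, peptide 1 h RT; inhibitors added 30 min earlier. Alkaline phosphatase (0.5 mM MgCl2) 15 min 37°C, stopped at pH 10. 4-MU fluorescence 360/450 nm. Release = % of atractyloside response after untreated background subtraction; n = 3, SD.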

[7] = Planar lipid bilayers, single channel level, Vpr52-96 without ANT; assay type: biochemical; conditions: <1 nM Vpr52-96
Summary of the method: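 Solvent-free planar bilayers formed by monolayer apposition on a 125-μm Teflon aperture, or by tip-dip on patch pipettes. Recording was in symmetric 100 mM KCl, 2 mM MgCl2, 10 mM Hepes pH 7.4, with Ag/AgCl electrodes under applied voltage. Bare membranes were first checked for electrical silence; peptide was added to the aqueous subphase after bilayer formation. Single-channel current traces show the most frequent events.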

isolated mitochondria = assay: Ultrastructure: swelling of isolated mitochondria; assay type: biochemical, mouse; conditions: for swollen mitochondria: control <5%
[8] = system: purified mitochondria (respiratory control); assay: Respiratory control; assay type: biochemical, mouse; conditions: 1 μM Vpr-derived peptides, 10 min
Summary of the method: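 Clark-electrode oxygraphy at 37°C in 0.3 M mannitol, 10 mM KCl, 5 mM MgCl2, 1 mg/ml BSA, 10 mM KH2PO4, pH 7.4. Purified mitochondria were pretreated 10 min with 1 μM peptide; succinate oxidation was followed with sequential ADP, oligomycin and CCCP additions. Mean of three determinations.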

[9] = system: purified mitochondria (cytochrome c release); assay: Cytochrome c release immunodetected in supernatant of mitochondria; assay type: biochemical, mouse; conditions: 1 μM Vpr52-96; immunoblot; Fig. 5 C
Summary of the method: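 Mouse liver mitochondria treated with test peptide over a time course. Supernatants cleared by two spins (6,800 g 15 min; 20,000 g 1 h; both 4°C), stored at −80°C, and cytochrome c immunodetected with a mouse monoclonal antibody. In parallel, ΔΨm loss scored by flow cytometry with JC-1 as percent low-ΔΨm mitochondria.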

[10] = system: purified mitochondria (respiratory chain); assay: Polarography: succinate oxidation of purified mitochondria; assay type: biochemical, mouse; conditions: 1 μM Vpr52-96, 10 min pretreatment; Fig. 4 A
Summary of the method: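 Mouse liver mitochondria, pretreated 10 min with test peptide or untreated, held at 37°C in a Clark-electrode cell. Medium: 0.3 M mannitol, 10 mM KCl, 5 mM MgCl2, 1 mg/ml BSA, 10 mM KH2PO4, pH 7.4. Oxygen consumption traced on succinate with sequential ADP, oligomycin and CCCP additions.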

ANT [11] = biological target: T1, ANT; assay: Plasmon resonance; assay type: binding
recombinant VDAC = assay: Plasmon resonance: binding to recombinant VDAC; conditions: control experiments, VDAC concentrations up to 10 μM
PTPC = conditions: cited from earlier work
recombinant Bcl-2 = assay: Plasmon resonance: interaction with recombinant Bcl-2; assay type: binding, human; conditions: surface plasmon resonance, control experiments

| Compound | effect on plain liposomes [1] | channel conductance, Vpr52-96 plus ANT (ANT [2]) [pS] | binding to ANT liposomes compared with protein-free liposomes (ANT proteoliposomes [3]) | NADH-dependent oxygen consumption (IM permeabilization to NADH) ([4]; 1 μM Vpr52-96, 2 mM NADH, Fig. 5 A) | time of maximal NADH oxidation after addition ([4]; Vpr52-96, 2 mM NADH, Fig. 5 B) [min] | access of cytochrome c to cytochrome c oxidase [5] | permeabilization of ANT proteoliposomes (ANT proteoliposomes [6]) | channel formation at low doses without ANT [7] | swollen mitochondria (isolated mitochondria; 5 min after 3 μM Vpr52-96, X ± SEM, n = 3) [%] | swollen mitochondria (isolated mitochondria; 15 min after 3 μM Vpr52-96) [%] | ultrastructural effect (in words) (isolated mitochondria; Vpr52-96-treated mitochondria, Fig. 6 C) | effect on RC (in words) [8] | order of ΔΨm loss, inner MMP and cytochrome c release [9] | effect on respiration (succinate oxidation) [10] | sensorgram: increase of binding as a function of time (ANT [11]; plasmon resonance, association and dissociation phase, Fig. 1 A) | binding affinity for ANT (in words) (ANT [11]; surface plasmon resonance, purified detergent-solubilized ANT) | specific binding to VDAC (recombinant VDAC) | action on PTPC and mitochondrial hallmarks of apoptosis (PTPC) | interaction with recombinant Bcl-2 (recombinant Bcl-2) |
| --- | --- | --- | --- | --- | --- | --- | --- | --- | --- | --- | --- | --- | --- | --- | --- | --- | --- | --- | --- |
| CC[C@H](C)[C@H](NC(=O)CNC(=O)[C@@H](NC(=O)[C@H](CCCNC(=N)N)NC(=O)[C@H](CO)NC(=O)[C@H](Cc1c[nH]cn1)NC(=O)[C@H](CCCNC(=N)N)NC(=O)[C@H](CS)NC(=O)CNC(=O)[C@@H](NC(=O)[C@H](CCCNC(=N)N)NC(=O)[C@H](Cc1ccccc1)NC(=O)[C@H](Cc1c[nH]cn1)NC(=O)[C@@H](NC(=O)[C@H](Cc1ccccc1)NC(=O)[C@H](CC(C)C)NC(=O)[C@H](CC(C)C)NC(=O)[C@H](CCC(N)=O)NC(=O)[C@H](CCC(N)=O)NC(=O)[C@H](CC(C)C)NC(=O)[C@@H](NC(=O)[C@H](CCCNC(=N)N)NC(=O)[C@@H](NC(=O)[C@H](CC(C)C)NC(=O)[C@H](C)NC(=O)[C@H](CCC(=O)O)NC(=O)[C@@H](NC(=O)CNC(=O)[C@@H](NC(=O)[C@H](Cc1c[nH]c2ccccc12)NC(=O)[C@@H](NC(=O)[C@@H](N)CC(=O)O)[C@@H](C)O)[C@@H](C)O)C(C)C)[C@@H](C)CC)[C@@H](C)CC)[C@@H](C)CC)[C@@H](C)CC)[C@@H](C)CC)C(=O)N[C@H](C(=O)N[C@@H](CCC(N)=O)C(=O)N[C@@H](CCC(N)=O)C(=O)N[C@@H](CCCNC(=N)N)C(=O)N[C@@H](CCCNC(=N)N)C(=O)N[C@H](C(=O)N[C@@H](CCCNC(=N)N)C(=O)N[C@@H](CC(N)=O)C(=O)NCC(=O)N[C@@H](C)C(=O)N[C@@H](CO)C(=O)N[C@@H](CCCCN)C(=O)N[C@@H](CO)C(=O)O)[C@@H](C)O)[C@@H](C)CC [Vpr52-96] | had no effect on plain liposomes | 190 ± 2 | greatly facilitated in liposomes in which ANT has been reconstituted compared with protein-free liposomes | prompted a significant, NADH-stimulated oxygen consumption | 10 | only induced a marginal access of cytochrome c to cytochrome c oxidase | caused permeabilization of ANT proteoliposomes | incapable of forming channels | 82 ± 4 | 99 ± 1 | exhibited matrix swelling before OM rupture became apparent | gross deficiency in respiratory control | the ΔΨm loss occurred before cytochrome c release can be detected by immunoblot; also recorded: causes inner MMP well before OM becomes permeable to cytochrome c | increased succinate oxidation preceding ADP addition and abolished both the inhibitory effect of oligomycin (a specific ATPase inhibitor) and the stimulatory effect of uncoupling by the protonophore CCCP; also recorded: not associated with a significant decrease of the oxidation rate; also recorded: adding cytochrome c to Vpr52-96–treated mitochondria oxidizing succinate did not stimulate the rate of oxygen uptake | exhibits an increase of binding as a function of time and a positive signal at the start of the dissociation phase (off) | affinity in the nanomolar range | no specific binding |  |  |
| Vpr1-96: entire (full-length) Vpr protein |  |  |  |  |  |  |  |  |  |  |  | also reduced the RC values |  |  |  |  |  | act on the PTPC to induce all mitochondrial hallmarks of apoptosis, including ΔΨm loss and the release of cytochrome c and apoptosis-inducing factor (AIF) |  |
| Vpr53-96: printed once; probably Vpr52-96 |  |  |  |  |  |  |  |  |  |  |  |  |  |  |  |  |  |  | found not to interact with recombinant Bcl-2 |
